# Screens as filed in PubChem.
# KCNK9 inh: KCNK9 potassium channel inhibitors, primary screen, HEK293 cells, thallium flux | Potassium channel subfamily K member 9 (Homo sapiens), Q9NPC2 | FluxOR thallium flux fluorescence; active compounds read low | B-score at 10 µM | actives 1.2% (n = 310,000);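 active means ratio B-score over 3 SD below the library mean, with starting fluorescence within 5 SD of its mean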;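 further: negative B-score means less thallium flux so channel inhibition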
# Target sequence (Q9NPC2 whole entry, looked up): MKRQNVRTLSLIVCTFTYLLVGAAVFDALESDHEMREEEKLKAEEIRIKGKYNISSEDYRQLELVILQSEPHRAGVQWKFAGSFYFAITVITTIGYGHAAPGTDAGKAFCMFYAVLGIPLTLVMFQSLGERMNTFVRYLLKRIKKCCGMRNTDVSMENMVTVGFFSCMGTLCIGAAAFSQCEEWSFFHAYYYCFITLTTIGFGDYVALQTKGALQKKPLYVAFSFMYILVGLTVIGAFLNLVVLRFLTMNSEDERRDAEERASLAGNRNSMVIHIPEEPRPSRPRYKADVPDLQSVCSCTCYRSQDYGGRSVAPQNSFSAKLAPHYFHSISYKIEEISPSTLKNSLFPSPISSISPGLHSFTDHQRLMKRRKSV
# KCNQ1 act: potentiators or activators of KCNQ1 channel, primary screen, cell-based, thallium flux, high-throughput; CHO-K1 KCNQ1, thallium flux FluxOR fluorescence; active compounds read high; actives 0.35% (n = 310,000); B-score at 10 µM;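 active means fluorescence ratio B-score, a plate-corrected score, at least three library SD, with initial intensity B-score within 5 SD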
#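 assay system = CHO-K1 cells stably expressing KCNQ1 | medium = assay buffer, equal DMSO in all wells | timing = 37 °C overnight plating, 90-min dark dye load, 20-min compound pretreatment | measured by = kinetic FluxOR thallium fluorescence, 10-s 1-Hz baseline, 110-s post-stimulus read | measure = fluorescence change relative to baseline, converted to B score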
# Kir21 block: inhibitors of mouse Kir2.1 inward-rectifier potassium channel; Inward rectifier potassium channel 2 (Mus musculus), P35561; HEK293-Kir2.1, FluxOR thallium flux fluorescence; active compounds read low; B-score at 10 µM; actives 0.85% (n = 310,000); AID 1672, 2009;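 active means fluorescence ratio B-score at or below minus 3 SD of library scores, with starting-brightness B-score within 2 SD, cut at about -4.2 in these data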;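 further: channel flux triggered by added potassium and thallium sulfate stimulus; B-score of peak minus minimum fluorescence over baseline after thallium stimulus; more negative B-score means stronger Kir2.1 block with less thallium influx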
# KCNK3 block: human KCNK3 channel inhibitors, primary screen, CHO cells, FluxOR thallium flux, B-score; Potassium channel subfamily K member 3 (Homo sapiens), O14649; B-score at 10 µM; actives 0.84% (n = 340,000); FluxOR fluorescence; active compounds read low;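 active means B-score under library mean minus 4 SD, starting fluorescence ratio at most library mean plus 5 SD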;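 further: more negative B-score means stronger inhibition of thallium flux through KCNK3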
# hERG protect: hERG rescue from dofetilide block, primary screen, cell-based, CHO-hERG, FluxOR thallium flux, dofetilide IC70. Voltage-gated inwardly rectifying potassium channel KCNH2 (Homo sapiens), Q12809. dofetilide IC70 present. activation (rescue from dofetilide block), less the hit threshold, % at 10 µM. actives 0.51% (n = 310,000);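 active means activation above the mean of controls blocked by dofetilide plus 5 SD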;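 further: thallium influx through hERG after potassium depolarization seen as dye fluorescence rise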
# KCNQ1 inh: inhibitors of human KCNQ1 channel, primary screen, cell-based, thallium flux, high-throughput; actives 1.3% (n = 310,000); Potassium voltage-gated channel subfamily KQT member 1 (Homo sapiens), P51787; CHO-K1 KCNQ1, FluxOR thallium flux fluorescence; active compounds read high; B-score at 10 µM;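 active means compounds whose thallium flux B-score, printed positive for inhibition, exceeds three library SD while starting fluorescence stays within three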;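 further: channel opened by potassium depolarization with thallium stimulus after 20 min compound exposure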
# Numbers without * were called inactive; i = inactive; nt = no result shown. Only some compounds are listed: those with a hit (about 3.7% of all), similar ones and a draw of the others.
SMILES,KCNK9 inh,KCNQ1 act,Kir21 block,KCNK3 block,hERG protect,KCNQ1 inh
Cc1c(N=C2N=C(NC(=O)NC(C)(C)C)c3ccccc32)c(=O)n(-c2ccccc2)n1C,i,i,2.1,i,-3,i
CC1CCCCC1NCC#CCOc1ccc(Cl)cc1 (stereo unspecified),i,i,-5*,i,-10,i
CC(=O)c1ccc(NC(=O)c2ccc(-n3cnnn3)cc2)cc1,nt,nt,nt,i,nt,nt
CC[C@@H](C)[C@H](NC(=O)OC(C)(C)C)c1nnc(S(=O)(=O)Cc2cc(C)ccc2C)o1,i,i,-9.1*,i,-15,i
CCC1=NN(C(=O)C(=O)Nc2ccc(Br)cc2)C(O)(C(F)(F)F)C1 (stereo unspecified),i,i,0.86,i,-3,6*
Cc1ccc(-n2nnnc2-c2ccccc2)cc1,i,i,0.1,i,-11,i
CCOc1ccc(S(=O)(=O)N/N=C(\C)c2ccc(OC)cc2OC)cc1,i,i,0.39,i,-7,i
O=S(=O)(c1ccc(F)cc1)c1snnc1-c1ccccc1,i,i,-15*,i,-12,i
O=C(NC1CCN(Cc2ccccc2)C1)c1cc(COc2ccc(F)cc2F)on1 (stereo unspecified),i,i,-4.4*,i,-10,i
O=C(NC1CCCCCC1)c1ccc(Br)o1,i,i,-0.17,i,-1,i
Cn1c(=O)c2c(ncn2CCC(=O)N/N=C/c2ccccc2)n(C)c1=O,i,i,-0.36,i,-5,i
C=CCn1c(SCc2ccc(C(=O)Nc3nccs3)cc2)nnc1-c1ccc(C)c(Cl)c1,-7.2*,i,-1.3,i,-7,i
CC(NCC(O)COCc1ccc(Cl)cc1)c1ccccc1 (stereo unspecified),i,i,-8.5*,i,-10,i
COc1ccc2[nH]c3c(c2c1)CCN1C(=O)C(CC(=O)NCCc2ccccn2)C[C@H](C(=O)N2CCOCC2)[C@@]31CCC1CCCC1 (stereo partly specified),nt,nt,nt,i,nt,nt
O=C(Nc1cccc(C(F)(F)F)c1)C(SCCO)c1ccccc1 (stereo unspecified),-7.4*,i,-1.3,i,-11,i
COC(=O)c1cc(NC(=O)Cc2cc(OC)c(OC)c(OC)c2)cc(C(=O)OC)c1,i,i,0.16,i,-10,i
Cc1ccc(CNCCCSc2nc(C)cc(C)n2)cc1,i,i,-4.9*,i,-5,i
O=S(=O)(c1ccc(Cl)cc1)N1CCCC1c1nc2ccccc2s1 (stereo unspecified),i,i,-4.7*,i,-12,i
CN(Cc1ccccc1)C(=O)c1cccc(NC(=O)C2CCCN(C(=O)OC(C)(C)C)C2)c1 (stereo unspecified),nt,nt,nt,i,nt,nt
COC(=O)c1cc(=O)n(Cc2ccc(F)cc2)c(=Nc2ccccc2)s1,i,i,-0.49,i,-8,6*
CN(C(=O)c1cccc(NC(=O)Cc2ccc(NC(=O)C3CCN(C(=O)C4CC4)CC3)cc2)c1)C1CCCCC1,nt,nt,nt,i,nt,nt
Cc1nn(S(=O)(=O)c2ccccc2)c(C)c1Sc1ccc([N+](=O)[O-])cc1,i,i,0.23,i,-11,i
COc1cccc(CNC23CC4CC(CC(C4)C2)C3)c1OCc1ccccc1,i,i,-3.8,i,-11,6*
S=c1nc[nH]c2c1sc1nc(N3CCOCC3)c3c(c12)CCCC3,i,95*,-0.28,i,97*,i
O=C(COc1ccc2ccc(=O)oc2c1)NCCCN1CCCC1=O,i,i,-0.69,i,-12,i
SMILES,KCNK9 inh,KCNQ1 act,Kir21 block,KCNK3 block,hERG protect,KCNQ1 inh
COc1ccc(-c2csc3ncnc(N4CCN(S(=O)(=O)c5cccc(C(F)(F)F)c5)CC4)c23)cc1,-7.1*,i,1.6,i,-12,i
O=C(O)C1(c2ccccc2)CCN(S(=O)(=O)c2cccs2)CC1,i,i,1.9,i,5.2*,i
CC(=O)c1ccc(-c2nnc(CCC(=O)N(C)Cc3c(C)nc4ccccn34)o2)s1,i,i,-0.02,i,8.1*,i
Cc1ccccc1S(=O)(=O)c1c(C)cc(C)n(C(C)C)c1=O,i,i,-4.4*,i,-7,i
Cc1ccc(OCC(=O)NNC(=S)NC(=O)c2cccs2)c(C)c1,i,34*,-0.95,i,-16,i
COc1ccc(CN2CCC(N(CCc3ccccc3)Cc3ccccc3)CC2)c(OC)c1,i,i,-4.7*,i,-36,i
O=[N+]([O-])c1ccc(NC(=S)NCCc2ccc(F)cc2)cc1,i,i,-5.2*,i,-49,6*
COc1ccccc1C=NNC(=O)c1ccccc1OCCOc1ccccc1,nt,nt,nt,-10*,nt,nt
COC(=O)c1cc2sccc2n1Cc1nc(-c2ccc(Cl)cc2)oc1C,i,i,1.2,i,-2,i
Cc1ccc(NC(=O)c2cnccn2)cc1C,i,i,-1.8,i,-6,i
CCN(C(=O)COC(=O)c1c(NC(C)=O)sc(C)c1C)c1c(N)n(Cc2ccccc2)c(=O)[nH]c1=O,nt,nt,nt,i,nt,nt
CCn1c(SCc2cccc(C(F)(F)F)c2)nnc1-c1ccco1,i,i,-1.7,i,-11,i
CC(c1nnnn1C(C)(C)C)N(Cc1cccnc1)Cc1ccccc1Cl (stereo unspecified),i,i,-4.3*,i,-8,i
CCOC(=O)c1c(-c2ccccc2)oc2ccc(OC)cc12,i,i,-0.55,i,-2,i
CC1CN(C(=O)CCn2c(=O)oc3ccccc32)CC(C)O1 (stereo unspecified),i,i,-0.1,-9*,-18,i
COCC(=O)N1CCC2CC1c1cc(Cl)ccc12 (stereo unspecified),nt,nt,nt,i,nt,nt
O=C(NCc1ccccn1)C1CCCN(S(=O)(=O)c2cc(Cl)ccc2Cl)C1 (stereo unspecified),nt,nt,nt,i,nt,nt
CCCc1nc2ccc(NC(=O)c3cccs3)cc2c(=O)n1Cc1ccccc1Cl,-6.8*,i,-1.1,i,-6,i
CCOC(=O)c1sc(NC(=O)CCN2CCN(C)CC2)c(C(=O)OCC)c1C,i,i,-5.5*,i,-10,i
Cc1ccc(Nc2cc(C)nc(NCc3ccccc3)n2)cc1,i,i,-5.5*,i,-31,i
C[C@@]12CCC3[C@@](CCC4[C@@]3(C)CCC[C@@]4(C)C(=O)N3CCOCC3)(CC1=O)C2 (stereo partly specified),nt,nt,nt,i,nt,nt
